The assay can be described thus: Inhibition constant against Adenosine A2a receptor. A digest of the protocol:
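Membranes from HEK cells expressing human A2A receptor, incubated with 1 nM [3H]SCH-58261 and 10 test concentrations. Buffer: phosphate-buffered saline with 10 mM MgCl2, 0.04% methyl cellulose, adenosine deaminase and 4% DMSO. Incubation 60 min at 23 °C, then filtration and washes with cold water. Nonspecific binding defined with CGS-15943. Duplicates, each compound tested twice. IC50 from one-site fit, Ki by Cheng–Prusoff.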

pKi: −log10 of the molar value.

For `Cc1ccc2c(c1)-c1nc(N)nc(-c3ccc(CO)o3)c1C2`, the pKi – broadly, the negative decadic logarithm of the Ki, by convention in mol/L – was 8.59.
The figure for `Cc1ccc2c(c1)-c1nc(N)nc(C3CCC(Br)O3)c1C2` (stereo not given) is 8.38.
The figure for `CCc1ccc2c(c1)-c1nc(N)nc(-c3ccc(Br)o3)c1C2` is 8.59; for `Cc1ccc2c(c1)-c1nc(N)nc(-c3ccncc3)c1C2` it is 7.24.
The figure for `COc1ccc2c(c1)-c1nc(N)nc(-c3ccc(Br)o3)c1C2` is 8.80; for `Nc1nc(-c2ccccc2)c2[nH]c3ccccc3c2n1` it is 7.39; for `CC(C)(C)c1ccc2c(c1)-c1nc(N)nc(-c3ccc(Br)o3)c1C2` it is 8.09.
Take `Nc1nc(-c2ccccc2)c2oc3ccccc3c2n1`: the pKi was 8.05.
With `Nc1nc(-c2ccccc2)c2c(n1)-c1ccccc1CC2` the figure was 6.76.
With `Nc1nc(-c2ccc(Br)o2)c2c(n1)-c1cc(Cl)ccc1C2` the figure was 9.00; with `Nc1nc(-c2ccc(Br)o2)c2c(n1)-c1cc(N3CCCC3)ccc1C2`, 8.41.
The figure for `Cc1ccc2c(c1)-c1nc(N)nc(-c3ccccc3)c1C2` is 7.96.
As to `CC(C)c1ccc2c(c1)-c1nc(N)nc(-c3ccc(Br)o3)c1C2`, the pKi is 9.10.
With `Cc1ccc2c(c1)-c1nc(N)nc(-c3ccco3)c1C2` the figure was 8.17; with `Cc1ccc2c(c1)-c1nc(N)nc(-c3ccc(C)o3)c1C2`, 8.15.
With `Cc1ccc2c(c1)-c1nc(N)nc(-c3ccc(Br)o3)c1C2` the figure was 8.38.
The compound `Nc1nc(-c2ccccc2)c2c(n1)-c1ccccc1C2O` (stereo not given) gave a pKi of 6.77.
Compound `Nc1nc(-c2ccc(Br)o2)c2c(n1)-c1cc(-c3ccccc3)ccc1C2` showed a pKi of 7.96.
`Cc1ccc2c(c1)-c1nc(N)nc(-c3ccccn3)c1C2` had a pKi of 6.81.
With `Nc1nc(-c2ccccc2)c2c(n1)-c1ccccc1C2=O` the figure was 8.77.
